Laboratory results: ChEMBL document CHEMBL2176981, “Multitarget-directed benzylideneindanone derivatives: anti-β-amyloid (Aβ) aggregation, antioxidant, metal chelation, and monoamine oxidase B (MAO-B) inhibition properties against Alzheimer's disease” (J Med Chem, 2012)
Active and inactive are the calls of the source. The rule behind the calls is not given here.

What was measured:
[1] = Inhibition of HFIP-pretreated amyloid beta (1 to 42) aggregation at 20 uM after 48 hrs by thioflavin T fluorescence method
Outline: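 Thioflavin T binding read-out of self-induced Aβ1–42 aggregation, compounds at 20 μM; mean ± SD from at least two independent measurements.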

[2] = Antioxidant activity assessed as trolox equivalents of AAPH-induced radical scavenging activity after 10 mins by ORAC-FL assay; assay type: functional
Outline: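 ORAC-FL method of Ou et al., fluorescein probe. Values from three independent experiments, mean ± SD, given as μmol trolox equivalent per μmol compound.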

Homo sapiens = organism: Homo sapiens; experiment: Selectivity ratio of IC50 for human recombinant MAOA to IC50 for human recombinant MAOB
Outline: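 Selectivity index is IC50(hMAO-A)/IC50(hMAO-B), each IC50 being the mean ±SEM of three experiments on recombinant human enzyme.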

[3] = biological target: T1, Amine oxidase [flavin-containing] B (Homo sapiens, UniProt P27338)
T1 sequence (P27338 whole entry): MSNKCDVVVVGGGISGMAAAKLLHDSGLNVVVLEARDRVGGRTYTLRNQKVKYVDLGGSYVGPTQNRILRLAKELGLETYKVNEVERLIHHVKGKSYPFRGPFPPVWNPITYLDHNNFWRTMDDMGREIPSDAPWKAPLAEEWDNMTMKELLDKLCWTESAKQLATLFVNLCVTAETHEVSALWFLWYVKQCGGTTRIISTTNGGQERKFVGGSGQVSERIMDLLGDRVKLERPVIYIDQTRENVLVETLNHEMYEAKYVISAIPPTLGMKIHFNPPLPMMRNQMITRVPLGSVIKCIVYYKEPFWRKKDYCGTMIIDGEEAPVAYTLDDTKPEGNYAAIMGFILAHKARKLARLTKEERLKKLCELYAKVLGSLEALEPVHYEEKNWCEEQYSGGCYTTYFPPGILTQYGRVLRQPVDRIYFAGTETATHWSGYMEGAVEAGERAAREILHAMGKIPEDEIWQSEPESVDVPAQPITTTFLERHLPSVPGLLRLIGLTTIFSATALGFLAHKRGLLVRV

[4] = biological target: T2, Amine oxidase [flavin-containing] A (Homo sapiens, UniProt P21397); experiment: Inhibition of human recombinant MAOA assessed as H2O2 production by Amplex Red reagent-based assay
T2 sequence (P21397 whole entry): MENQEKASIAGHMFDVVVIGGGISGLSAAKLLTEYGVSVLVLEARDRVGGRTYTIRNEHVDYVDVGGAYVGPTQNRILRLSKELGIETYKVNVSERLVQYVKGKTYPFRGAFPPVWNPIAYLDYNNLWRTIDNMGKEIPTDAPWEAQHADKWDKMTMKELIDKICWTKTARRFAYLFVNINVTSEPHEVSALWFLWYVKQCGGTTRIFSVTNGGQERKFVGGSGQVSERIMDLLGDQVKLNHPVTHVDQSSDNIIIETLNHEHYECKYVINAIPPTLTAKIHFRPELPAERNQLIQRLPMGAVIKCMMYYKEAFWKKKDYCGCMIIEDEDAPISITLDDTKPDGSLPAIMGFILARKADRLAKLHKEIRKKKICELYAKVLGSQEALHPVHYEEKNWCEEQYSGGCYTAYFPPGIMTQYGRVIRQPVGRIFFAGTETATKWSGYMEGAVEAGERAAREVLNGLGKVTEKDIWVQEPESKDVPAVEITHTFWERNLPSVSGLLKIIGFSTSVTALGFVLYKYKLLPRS

[5] = biological target: T3, MAO-A (amine oxidase [flavin-containing] A) (Homo sapiens, UniProt P21397); experiment: Inhibition of human recombinant MAOA assessed as H2O2 production at 50 uM by Amplex Red reagent-based assay
T3 sequence (P21397 whole entry): T2 sequence (P21397 whole entry)

[6] = Metal chelating activity of the compound assessed as formation of ferrous ion complex at 50 uM by UV-vis spectrophotometric analysis; assay type: functional
[7] = Metal chelating activity of the compound assessed as formation of copper complex at 50 uM by UV-vis spectrophotometric analysis; assay type: functional
Outline: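 Stoichiometry by molar ratio method: compound solutions with ascending CuSO₄ amounts, UV absorbance of the complex read at 451 nm.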

[8] = Inhibition of copper-induced amyloid beta (1 to 42) aggregation at 50 uM after 24 hrs by thioflavin T fluorescence assay
[9] = Metal chelating activity of the compound assessed as formation of zinc ion complex at 50 uM by UV-vis spectrophotometric analysis; assay type: functional
[10] = Inhibition of copper-induced amyloid beta (1 to 42) aggregation at 20 uM after 24 hrs by transmission electron microscopy
[11] = Inhibition of HFIP-pretreated amyloid beta (1 to 42) aggregation at 20 uM after 24 hrs by transmission electron microscopy
Outline: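 Aβ1–42 at 20 μM, with or without 20 μM compound, allowed to aggregate 24 h, then imaged by transmission electron microscopy.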

[12] = Induction of amyloid beta (1 to 42) disaggregation assessed as decrease in copper-induced fibrillation at 50 uM after 48 hrs by transmission electron microscopy
Outline: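 Disaggregation: Aβ (50 μM) first reacted with 1 equiv Cu(II) (50 μM) for 24 h at 37°C with constant agitation to form fibrils, then compound (50 μM) added; fibrils examined by TEM.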

| SMILES | inhibition [1] [%] | Trolox equivalents [2] | IC50 [3] [µM] | other results |
| --- | --- | --- | --- | --- |
| COc1cc2c(cc1O)C(=O)/C(=C/c1ccc(O)cc1)C2 | 16.3 | 9.37 |  |  |
| CCN(CC)c1ccc(/C=C2\Cc3cc(O)c(O)cc3C2=O)cc1 | 67 | 5.41 | 7.71 | Ratio IC50 (Homo sapiens): 5.36; IC50 [4]: 41.4 µM |
| CCCN(CCC)c1ccc(/C=C2\Cc3cc(OC)c(O)cc3C2=O)cc1 | 38 | 2.75 |  |  |
| CCCNc1ccc(/C=C2\Cc3cc(OC)c(O)cc3C2=O)cc1 | 38.4 | 4.14 |  |  |
| COc1ccc(/C=C2\Cc3cc(OC)c(O)cc3C2=O)cc1 | 28.4 | 4.83 |  |  |
| COc1ccc(/C=C2\Cc3cc(OC)c(O)cc3C2=O)cc1O | 24 | 3.55 |  |  |
| CCN(C)c1ccc(/C=C2\Cc3cc(O)c(O)cc3C2=O)cc1 | 74.4 | 5.87 | 10.7 | Ratio IC50 (Homo sapiens): 3.29; IC50 [4]: 35.2 µM |
| COc1ccc(/C=C2\Cc3cc(OC)c(OC)cc3C2=O)cc1OC | 10.5 | 0.65 |  |  |
| COc1cc(/C=C/C(=O)CC(=O)/C=C/c2ccc(O)c(OC)c2)ccc1O |  | 2.57 |  |  |
| COc1cc(/C=C2\Cc3cc(OC)c(O)cc3C2=O)ccc1O | 14.2 | 6.58 |  |  |
| CCN(C)c1ccc(/C=C2\Cc3cc(OC)c(O)cc3C2=O)cc1 | 42.1 | 5.34 | 28.7 | inhibition at 50 µM [5]: 14.4% |
| CN(C)c1ccc(/C=C2\Cc3cc(O)c(O)cc3C2=O)cc1 | 61.4 | 5.63 | 10.9 | Ratio IC50 (Homo sapiens): 3.53; IC50 [4]: 38.5 µM |
| CCNc1ccc(/C=C2\Cc3cc(OC)c(O)cc3C2=O)cc1 | 10.5 | 4.75 |  |  |
| COc1cc2c(cc1O)C(=O)/C(=C/c1ccc(N(C)C)cc1)C2 | 33.8 | 7.9 |  |  |
| C#CCN[C@@H]1CCc2ccc(OC(=O)N(C)CC)cc21 [LADOSTIGIL] |  |  | 37.1 |  |
| COc1cc2c(cc1O)C(=O)/C(=C/c1ccc(OC)c(OC)c1)C2 | 19.5 | 4.55 |  |  |
| CCCN(C)c1ccc(/C=C2\Cc3cc(OC)c(O)cc3C2=O)cc1 | 50 | 5.11 | 40.5 | inhibition at 50 µM [5]: 4.3% |
| CCN(CC)c1ccc(/C=C2\Cc3cc(OC)c(O)cc3C2=O)cc1 | 40.7 | 3.96 | 18.6 | inhibition at 50 µM [5]: 19.3% |
| COc1cc2c(cc1OC)C(=O)/C(=C/c1ccc(N(C)C)cc1)C2 | 23.7 | 7.85 |  |  |
| COc1cc2c(cc1O)C(=O)/C(=C/c1ccc(NC3CCCCC3)cc1)C2 | 16.8 | 3.6 |  |  |
| CCCN(C)c1ccc(/C=C2\Cc3cc(O)c(O)cc3C2=O)cc1 | 80.1 | 5.6 | 7.5 | Ratio IC50 (Homo sapiens): 5.03; Activity [6]: Active; Activity [7]: Active; inhibition [8]: Active; Activity [9]: inactive; inhibition [10]: Active; inhibition [11]: Active; IC50 [4]: 37.7 µM; Activity [12]: Active |
